A selection: hits, their analogues and other compounds. The true share with any hit is near 1.8%.
CHRM4 agonist – human M4 muscarinic receptor agonists, primary screen, CHO-K1 cells, Fluo-8 calcium fluorescence. Muscarinic acetylcholine receptor M4 (Homo sapiens), P08173. CHO-K1 hM4/Gqi5; vehicle 0%, full acetylcholine response 100%. activation, % at 3 µM. hit rate 0.14% among 360,000. AID 624127, 2012;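 active = activation above the run mean over all test wells plus 3 SD, cut at about 32% in these data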;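 also: peak over basal fluorescence ratio per well then scaled between controls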
Target sequence (P08173 whole entry, looked up): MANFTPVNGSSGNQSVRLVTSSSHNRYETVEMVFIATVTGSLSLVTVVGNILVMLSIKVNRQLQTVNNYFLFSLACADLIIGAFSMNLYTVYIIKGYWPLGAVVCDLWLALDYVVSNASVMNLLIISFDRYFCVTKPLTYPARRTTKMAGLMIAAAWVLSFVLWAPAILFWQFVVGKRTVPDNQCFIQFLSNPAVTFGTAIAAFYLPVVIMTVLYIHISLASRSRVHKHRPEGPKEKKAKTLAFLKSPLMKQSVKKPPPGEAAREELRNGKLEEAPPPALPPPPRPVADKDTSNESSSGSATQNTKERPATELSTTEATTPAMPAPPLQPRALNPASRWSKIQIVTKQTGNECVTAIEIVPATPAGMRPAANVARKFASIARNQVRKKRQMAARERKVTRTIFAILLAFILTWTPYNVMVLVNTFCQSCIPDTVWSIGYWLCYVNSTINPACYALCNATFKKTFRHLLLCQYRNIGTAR
CHRM5 PAM – human M5 muscarinic receptor positive allosteric modulators, primary screen, CHO-K1 cells, Fluo-8 calcium fluorescence; Muscarinic acetylcholine receptor M5 (Homo sapiens), P08912; hit rate 0.3% among 360,000; activation, % at 3 µM; CHO-K1 hM5, ACh EC20 PAM; 0% = ACh EC20, 100% = ACh EC100;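 active = activation above the run cutoff, the mean activation of all test compounds plus 3 SD, cut at about 18% in these data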
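Measured by: Fluo-8 calcium fluorescence; material: human M5 receptor in CHO-K1 cells; schedule: Post-acetylcholine fluorescence recording 140 s; benchmarks: low control EC20 acetylcholine (0%), high control EC100 acetylcholine (100%); read-out: Max/basal fluorescence ratio as % of EC20–EC100 ACh window; compound: single dose, 3 µM nominal final test concentration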
M4 antag – human M4 muscarinic receptor antagonists, primary screen, CHO cells, Fluo-8 calcium fluorescence | CHO-hM4 cells, ACh EC80 | inhibition, % at 3 µM | hit rate 0.73% among 360,000 | AID 624125, 2012;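 active = inhibition above its plate's cutoff, the mean inhibition of sample wells plus 3 SD, cut at about 27% in these data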
M4 PAM – human M4 muscarinic receptor positive allosteric modulators, primary screen, CHO-K1 cells, Fluo-8 calcium fluorescence; CHO-K1 hM4/Gqi5, ACh EC20; 0% = ACh EC20, 100% = maximal ACh; activation, % at 3 µM; hit rate 0.4% among 360,000;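 active = activation above its plate's cutoff, the mean activation of sample wells plus 3 SD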
CHRM5 antagonist – human M5 muscarinic receptor antagonists, primary screen, CHO cells, Fluo-8 calcium fluorescence | Muscarinic acetylcholine receptor M5 (Homo sapiens), P08912 | AID 624040, 2012 | hit rate 0.59% among 360,000 | CHO-hM5 cells, ACh EC80 | inhibition, % at 3 µM;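 active = inhibition above a per-plate cutoff, the mean of that plate's test compounds plus 3 SD, cut at about 27% in these data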
M5 ag – human M5 muscarinic receptor agonists, primary screen, CHO-K1 cells, Fluo-8 calcium fluorescence; Muscarinic acetylcholine receptor M5 (Homo sapiens), P08912; CHO-K1 hM5 cells; 0% DMSO wells, 100% maximal acetylcholine response; activation, % at 3 µM; hit rate 0.19% among 360,000; AID 624037, 2012;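 active = activation above the run's mean over test compounds plus 3 SD, cut at about 23% in these data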;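 also: signal is peak over basal fluorescence ratio across the kinetic read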
Each line names hits and unclear results; the compound was inactive in the other large screens.

COC(=O)c1c(NC(=O)C2=COCCO2)sc(C)c1C	M4 PAM 25
Cc1cccc[n+]1CC(=O)N1c2ccccc2Sc2ccccc21	M4 antag 96, CHRM5 antagonist 99
CC(C)N(C(=S)Nc1cccc(S(=O)(=O)N(C)C)c1)c1ccccc1	CHRM5 PAM 19
COc1ccccc1CN1C[C@@H]2C[C@@H](c3ccccc3OC)N3CCC[C@@]23C1=O	M4 antag 30
CCN(C(=O)COC(=O)Cc1c[nH]c2ccccc12)C1CCS(=O)(=O)C1 (stereo not given)	M4 PAM 19.1
COc1ccc(-c2cc(C(=O)N3CCN(c4ccccn4)CC3)c3ccccc3n2)cc1	M4 antag 27
O=C1NC[C@@H](CCCCN2C[C@H](Cc3ccc(O)cc3)N(CC3CCCCC3)C(=O)C2=O)N(CCc2ccccc2)C1=O	none
O=C(Nc1ccc(F)cc1)C1CCCN(S(=O)(=O)c2cccc3nonc23)C1 (stereo not given)	none
Cc1ccc(NC(=O)c2cnc(N3CCN(c4ccccn4)CC3)c3ccccc23)c(Br)c1	M4 antag 30
CC1(C)N=C(N)N=C(N)N1c1ccccc1	none
COCCCNc1nc(N)c([N+](=O)[O-])c(Nc2cc(OC)ccc2OC)n1	M5 ag 36
COc1ccc(N2CC(C(=O)N3CCN(c4ccccc4)CC3)CC2=O)cc1 (stereo not given)	CHRM5 antagonist 31
O=C(C1=C(O)C(=O)N(c2nccs2)C1c1ccccc1)c1cc2ccccc2o1 (stereo not given)	M5 ag 65
Cc1ccc(-c2nc3c4ccccc4ccn3c2Cc2ccccc2)cc1	none
CCN1CCN(c2ccc(NC(=O)c3ccccc3F)cc2Cl)CC1	none
O=C(COC(=O)/C=C/c1ccc(S(=O)(=O)N2CCOCC2)cc1)NCc1ccccc1	none
Cc1ccccc1CN1C[C@H]2CON(C)[C@H]2C[C@H]1c1cccc(Br)c1	none
O=C(Nc1ccc(NS(=O)(=O)c2ccccc2)cc1)c1ccc(Cl)cc1	none
COc1ccc(C(=O)Nc2ccccc2C(=O)NCCN2CCOCC2)cc1OC	none
OC(C#CCN1CCCCCC1)(c1ccccc1)c1cccnc1 (stereo not given)	M4 antag 82.1, CHRM5 antagonist 55.3
CCC(C)CN1C(=O)CN(S(C)(=O)=O)CC1(C)C(=O)Nc1c(C)cccc1C (stereo not given)	none
O=C(Cn1cc(F)c(=O)[nH]c1=O)c1ccco1	none
c1sc2[n+](c1C13CC4CC(CC(C4)C1)C3)CCS2	M4 antag 34
CCC(C)(C)NC(=O)CN(Cc1ccc(F)cc1)C(=O)CCC(=O)Nc1ccccn1	none
COc1ccc(C#Cc2c(-c3ccccc3)n(-c3ccccc3)c3ccc(CO)cc23)cc1	none
Cc1cc(=O)[nH]c(SCC(=O)/C=C2\N(C)c3ccccc3C2(C)C)n1	M4 antag 33.4, CHRM5 antagonist 30.9
c1ccc(C(CN2CCCCC2)Oc2ccccn2)cc1 (stereo not given)	M4 antag 35
CCN1C(=O)c2ccc(C(=O)Nc3ccc(O)cc3C)cc2C1=O	none
CCC(C)Sc1ccc([C@H]2N[C@@](Cc3ccccc3)(C(=O)OC)[C@H]3C(=O)N(CC)C(=O)[C@@H]23)cc1OC (stereo not given in full)	none
Cc1cc(C(=O)Nc2cccc(C)c2C)c2ccccc2n1	none
CCCOc1ccc(CSc2nc3ccccc3[nH]2)cc1	CHRM5 antagonist 42
COc1cc(CNC(=O)c2cc(-c3ccc(OC)cc3C)n[nH]2)cc(OC)c1	none
O=C(NCC1CCCO1)c1ccc2c(c1)S(=O)(=O)c1ccccc1C2=O (stereo not given)	none
N=C(N)c1ccc(O)cc1	M4 PAM 27.6

Assay outcomes: PubChem, The Scripps Research Institute Molecular Screening Center
